Measurements as given in ChEMBL document CHEMBL3758117, “Discovery of indeno[1,2-b]quinoxaline derivatives as potential anticancer agents” (Eur J Med Chem, 2016).
Active and inactive are the calls of the source. No cut-off for these calls is given here.

How the values were obtained:
[1] = Induction of apoptosis in human HuH7 cells assessed as upregulation of Bad expression at 1 to 10 uM after 24 hrs by Western blot analysis; format: functional, cell-based; details: Huh-7
[2] = Induction of apoptosis in human HuH7 cells assessed as upregulation of Bax expression at 1 to 10 uM after 24 hrs by Western blot analysis; format: functional, cell-based; details: Huh-7
Procedure, shortened: (§1)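 Huh-7 cells were treated with DMSO or compound at 1, 5 and 10 μM for 24 h. Cells were lysed in NP-40 buffer with protease and phosphatase inhibitors, and protein was measured by Bradford. Lysate protein was resolved by SDS-PAGE and transferred to PVDF. Membranes were blocked in 5% milk, probed with primary antibodies for 2 h and secondary antibodies for 30 min, and detected by ECL, with β-actin as loading control.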

[3] = tested on: Huh-7; assay: Induction of apoptosis in human HuH7 cells assessed as downregulation of Bcl-2 expression at 1 to 10 uM after 24 hrs by Western blot analysis; format: functional, cell-based; procedure, shortened: as §1
[4] = tested on: Huh-7; assay: Induction of apoptosis in human HuH7 cells assessed as downregulation of PARP expression at 1 to 10 uM after 24 hrs by Western blot analysis; format: functional, cell-based; procedure, shortened: as §1
[5] = target: Proto-oncogene tyrosine-protein kinase Src (Homo sapiens) (UniProt P12931); assay: Inhibition of Src phosphorylation in human HuH7 cells at 1 to 10 uM after 24 hrs by immunoblot analysis; format: cell-based; details: Huh-7; procedure, shortened: as §1
Chain of Proto-oncogene tyrosine-protein kinase Src (Homo sapiens) (P12931 2-536 limits assumed): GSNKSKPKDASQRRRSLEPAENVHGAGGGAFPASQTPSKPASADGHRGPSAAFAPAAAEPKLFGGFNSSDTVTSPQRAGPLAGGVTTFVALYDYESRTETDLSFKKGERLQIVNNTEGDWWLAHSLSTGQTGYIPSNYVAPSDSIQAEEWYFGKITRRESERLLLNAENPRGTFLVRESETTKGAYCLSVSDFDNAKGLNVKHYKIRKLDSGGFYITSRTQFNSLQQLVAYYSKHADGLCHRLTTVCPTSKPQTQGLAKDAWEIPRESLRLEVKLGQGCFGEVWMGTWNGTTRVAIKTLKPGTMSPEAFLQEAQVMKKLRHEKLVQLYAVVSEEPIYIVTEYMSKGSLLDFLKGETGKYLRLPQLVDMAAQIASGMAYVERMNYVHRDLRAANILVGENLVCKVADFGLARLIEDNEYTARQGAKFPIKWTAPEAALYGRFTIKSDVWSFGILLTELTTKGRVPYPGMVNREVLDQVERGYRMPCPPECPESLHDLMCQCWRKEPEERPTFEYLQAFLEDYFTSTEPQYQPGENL

[6] = target: RAC-beta serine/threonine-protein kinase (Homo sapiens) (UniProt P31751); assay: Inhibition of AKT2 phosphorylation in human HuH7 cells at 1 to 10 uM after 24 hrs by immunoblot analysis; format: cell-based; details: Huh-7; procedure, shortened: as §1
Chain of RAC-beta serine/threonine-protein kinase (Homo sapiens) (P31751 whole entry): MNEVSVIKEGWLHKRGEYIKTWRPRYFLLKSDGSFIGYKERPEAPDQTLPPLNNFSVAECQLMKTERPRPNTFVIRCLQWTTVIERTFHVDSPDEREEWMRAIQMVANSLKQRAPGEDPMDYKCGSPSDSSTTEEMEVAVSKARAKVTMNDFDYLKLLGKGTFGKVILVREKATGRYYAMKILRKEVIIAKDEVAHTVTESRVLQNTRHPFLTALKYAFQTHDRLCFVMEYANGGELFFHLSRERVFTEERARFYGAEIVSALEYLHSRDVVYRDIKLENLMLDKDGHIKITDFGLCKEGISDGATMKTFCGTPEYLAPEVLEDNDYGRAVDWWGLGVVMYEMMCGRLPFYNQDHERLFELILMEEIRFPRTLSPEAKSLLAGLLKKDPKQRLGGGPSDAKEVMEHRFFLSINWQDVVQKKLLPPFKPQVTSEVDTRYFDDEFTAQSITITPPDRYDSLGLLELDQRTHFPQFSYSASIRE

[7] = tested on: Escherichia coli; assay: Binding affinity to Escherichia coli negative supercoiled pBR322 DNA at 10 uM after 12 hrs by ethidium bromide staining based agarose gel electrophoresis
Procedure, shortened: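 Negatively supercoiled pBR322 (400 ng) in TE buffer pH 8.0 was incubated with compound at 10 μM for 12 h at room temperature. Loading buffer with sarkosyl was added. Samples were run on 1% agarose at 6 V/cm for 2.5 h in TAE pH 8.5, stained with ethidium bromide and photographed under UV.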

[8] = Antiproliferative activity against human H1299 cells after 72 hrs by XTT assay; format: functional, cell-based; details: NCI-H1299, 72 h
Procedure, shortened: (§2)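 Cells kept as monolayers in DMEM with 10% FBS, penicillin, streptomycin and amphotericin at 37°C, 5% CO2. Seeded at 5 x 10³ cells/well and exposed to compound for 72 h in medium with 10% FBS. XTT plus electron-coupling reagent added, 4 h at 37°C, absorbance read at 492 nm. Percent of control growth uses mean absorbance (n = 3). The 50% value is taken from the linear portion of the curve.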

[9] = Antiproliferative activity against human PC3 cells after 72 hrs by XTT assay; format: functional, cell-based; details: PC-3, 72 h; procedure, shortened: as §2
[10] = Selectivity index, ratio of IC50 for human MRC5 cells to IC50 for human H1299 cells; format: functional
[11] = target: T1, DNA topoisomerase 1 (Homo sapiens) (UniProt P11387); assay: Inhibition of human DNA topoisomerase 1-mediated relaxation of supercoiled pBR322 DNA at 100 uM after 30 mins by ethidium bromide staining based agarose gel electrophoresis
T1 sequence (whole entry): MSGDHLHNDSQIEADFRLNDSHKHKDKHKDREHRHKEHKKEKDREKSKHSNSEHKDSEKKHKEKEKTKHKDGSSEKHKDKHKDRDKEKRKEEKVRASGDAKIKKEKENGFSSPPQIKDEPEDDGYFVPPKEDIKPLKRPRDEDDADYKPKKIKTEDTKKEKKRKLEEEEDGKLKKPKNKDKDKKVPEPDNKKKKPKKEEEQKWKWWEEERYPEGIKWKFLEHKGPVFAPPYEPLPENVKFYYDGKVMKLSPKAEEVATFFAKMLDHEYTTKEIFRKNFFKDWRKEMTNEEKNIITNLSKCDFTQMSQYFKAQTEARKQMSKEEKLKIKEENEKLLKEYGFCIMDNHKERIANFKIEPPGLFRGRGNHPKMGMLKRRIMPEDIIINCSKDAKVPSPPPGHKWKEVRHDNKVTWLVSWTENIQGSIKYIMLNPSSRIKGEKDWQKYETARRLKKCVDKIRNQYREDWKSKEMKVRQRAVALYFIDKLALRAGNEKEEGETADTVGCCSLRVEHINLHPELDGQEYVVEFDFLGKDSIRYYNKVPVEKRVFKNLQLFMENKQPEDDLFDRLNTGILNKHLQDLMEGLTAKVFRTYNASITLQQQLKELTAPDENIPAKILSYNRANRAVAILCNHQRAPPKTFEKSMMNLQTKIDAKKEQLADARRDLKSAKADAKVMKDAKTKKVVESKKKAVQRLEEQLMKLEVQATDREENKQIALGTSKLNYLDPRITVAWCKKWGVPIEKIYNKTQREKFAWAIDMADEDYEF
Procedure, shortened: (§3)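 Human topo I or topo II (2 units) was reacted with 0.2 μg supercoiled pBR322 in 20 μl Tris-HCl pH 7.5 containing KCl, DTT, EDTA, MgCl2 and BSA, with DMSO held at 0.5%, for 30 min at 37°C. The reaction was stopped with SDS. Samples were run on 1% agarose in Tris-acetate/EDTA at 1.5 V/cm for 2-3 h and stained with ethidium bromide. Relaxation was quantified by densitometry of the supercoiled band area.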

[12] = target: T1, DNA topoisomerase 1 (Homo sapiens); assay: Inhibition of human DNA topoisomerase 1-mediated relaxation of supercoiled pBR322 DNA at 10 uM after 30 mins by ethidium bromide staining based agarose gel electrophoresis; procedure, shortened: as §3
[13] = target: DNA topoisomerase 2-alpha (Homo sapiens) (UniProt P11388); assay: Inhibition of human DNA topoisomerase 2-mediated relaxation of supercoiled pBR322 DNA at 100 uM after 30 mins by ethidium bromide staining based agarose gel electrophoresis; procedure, shortened: as §3
Chain of DNA topoisomerase 2-alpha (Homo sapiens) (P11388 whole entry): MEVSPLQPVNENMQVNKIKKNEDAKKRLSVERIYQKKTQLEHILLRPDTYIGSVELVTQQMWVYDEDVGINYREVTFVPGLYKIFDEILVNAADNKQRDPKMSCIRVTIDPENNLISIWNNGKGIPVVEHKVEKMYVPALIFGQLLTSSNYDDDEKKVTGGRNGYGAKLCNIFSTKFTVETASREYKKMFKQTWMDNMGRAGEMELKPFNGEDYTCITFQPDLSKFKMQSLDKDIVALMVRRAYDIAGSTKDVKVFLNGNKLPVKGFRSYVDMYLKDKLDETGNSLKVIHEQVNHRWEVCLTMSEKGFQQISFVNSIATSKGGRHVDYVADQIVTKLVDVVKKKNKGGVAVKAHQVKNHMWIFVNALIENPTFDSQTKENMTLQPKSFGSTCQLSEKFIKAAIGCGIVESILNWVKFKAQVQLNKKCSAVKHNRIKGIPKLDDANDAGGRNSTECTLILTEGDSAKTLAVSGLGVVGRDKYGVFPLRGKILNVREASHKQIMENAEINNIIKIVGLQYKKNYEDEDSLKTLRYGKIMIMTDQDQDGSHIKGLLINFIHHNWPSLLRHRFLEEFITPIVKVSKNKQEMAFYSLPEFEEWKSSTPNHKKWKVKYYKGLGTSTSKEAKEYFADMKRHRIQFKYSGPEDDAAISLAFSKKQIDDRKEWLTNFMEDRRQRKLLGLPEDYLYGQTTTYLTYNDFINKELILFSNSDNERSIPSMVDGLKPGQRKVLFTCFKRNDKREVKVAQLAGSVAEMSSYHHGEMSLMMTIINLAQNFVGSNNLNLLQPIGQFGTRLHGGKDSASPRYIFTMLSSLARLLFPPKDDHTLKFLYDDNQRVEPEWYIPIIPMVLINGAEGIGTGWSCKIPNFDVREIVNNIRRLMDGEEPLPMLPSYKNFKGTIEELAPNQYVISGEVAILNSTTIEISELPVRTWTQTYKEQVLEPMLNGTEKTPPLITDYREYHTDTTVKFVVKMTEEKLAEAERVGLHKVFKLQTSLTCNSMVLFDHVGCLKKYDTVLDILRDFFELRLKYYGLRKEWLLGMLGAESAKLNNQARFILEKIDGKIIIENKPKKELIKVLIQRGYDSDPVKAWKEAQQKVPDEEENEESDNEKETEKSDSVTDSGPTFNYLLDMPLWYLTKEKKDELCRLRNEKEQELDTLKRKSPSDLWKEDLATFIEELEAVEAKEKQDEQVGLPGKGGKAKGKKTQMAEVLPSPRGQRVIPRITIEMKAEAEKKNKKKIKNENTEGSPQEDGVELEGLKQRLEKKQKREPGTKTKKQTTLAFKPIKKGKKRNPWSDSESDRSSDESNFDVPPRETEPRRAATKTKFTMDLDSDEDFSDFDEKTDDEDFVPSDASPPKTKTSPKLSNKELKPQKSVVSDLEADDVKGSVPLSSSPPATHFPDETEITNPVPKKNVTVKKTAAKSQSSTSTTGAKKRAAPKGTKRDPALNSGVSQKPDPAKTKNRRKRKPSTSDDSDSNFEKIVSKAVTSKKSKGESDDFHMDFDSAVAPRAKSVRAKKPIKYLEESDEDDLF

[14] = target: DNA topoisomerase 2-alpha (Homo sapiens) (UniProt P11388); assay: Inhibition of human DNA topoisomerase 2-mediated relaxation of supercoiled pBR322 DNA at 10 uM after 30 mins by ethidium bromide staining based agarose gel electrophoresis; procedure, shortened: as §3
[15] = Cell cycle arrest in human HuH7 cells assessed as accumulation at sub G1 phase at 10 uM for 24 hrs by propidium iodide staining based flow cytometry (reference value: 1.3 +/- 0.7%); format: functional; details: Huh-7
[16] = Cell cycle arrest in human HuH7 cells assessed as accumulation at G1 phase at 1 uM for 24 hrs by propidium iodide staining based flow cytometry (reference value: 62.1 +/- 1.4%); format: functional; details: Huh-7
[17] = Cell cycle arrest in human HuH7 cells assessed as accumulation at S phase at 1 uM for 24 hrs by propidium iodide staining based flow cytometry (reference value: 11.4 +/- 2.4%); format: functional; details: Huh-7
[18] = Cell cycle arrest in human HuH7 cells assessed as accumulation at G2/M phase at 1 uM for 24 hrs by propidium iodide staining based flow cytometry (reference value: 25.2 +/- 3.5%); format: functional; details: Huh-7
[19] = Cell cycle arrest in human HuH7 cells assessed as accumulation at G2/M phase at 5 uM for 24 hrs by propidium iodide staining based flow cytometry (reference value: 25.2 +/- 3.5%); format: functional; details: Huh-7
[20] = Cell cycle arrest in human HuH7 cells assessed as accumulation at G2/M phase at 10 uM for 24 hrs by propidium iodide staining based flow cytometry (reference value: 25.2 +/- 3.5%); format: functional; details: Huh-7
[21] = Downregulation of cyclin B1 expression in human HuH7 cells at 1 to 10 uM after 24 hrs by immunoblot analysis; format: functional, cell-based; details: Huh-7; procedure, shortened: as §1

inhibition [5]: Active
inhibition [6]: Active
Activity [7]: Active
topoisomerase 1 inhibition (active/inactive) [11]: Active
inhibition [12]: Active
inhibition call (active/not active) [13]: Active
topoisomerase 2 inhibition (active/not active) [14]: Active
SMILES: CN(C)CCCNC(=O)c1cccc2nc3c(nc12)-c1ccccc1/C3=N\OCCCN(C)C.Cl
Activity [1]: Dose-dependent effect
Activity [2]: Dose-dependent effect
Activity [3]: Dose-dependent effect
Activity [4]: Dose-dependent effect
IC50 [8]: 5.78 µM
IC50 [9]: 0.82 µM
Ratio IC50 [10]: 5.45
Activity [15]: 23.4%
Activity [16]: 55.3%
Activity [17]: 21.6%
Activity [18]: 19.3%
Activity [19]: 22.9%
Activity [20]: 7.8%
Activity [21]: Active
